Key:
Rattus norvegicus [1] = test: Antiinflammatory activity in carrageenan-induced Wistar rat paw edema model assessed as increase in paw volume at 20 mg/kg, po measured 3 hrs after carrageenan challenge relative to control; format: functional
In short: (§1)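 Wistar rats of either sex (150–175 g), fasted 16 h overnight, groups of six; compound dosed orally at 20 mg/kg bw. 30 min later 0.1 ml of 1% carrageenan in normal saline injected into subplantar aponeurosis of left hind paw. Paw volume read by plethysmometer at 0, 3 and 5 h; increase in volume (ml, SEM) and % inhibition versus control.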

Rattus norvegicus [2] = test: Antiinflammatory activity in carrageenan-induced Wistar rat paw edema model assessed as increase in paw volume at 20 mg/kg, po measured 5 hrs after carrageenan challenge relative to control; format: functional; in short: as §1
Rattus norvegicus [3] = test: Gastrointestinal toxicity in Wistar rat assessed as induction of gastric ulceration at 60 mg/kg, po; format: organism-based, Stomach; set-up: dose 60 mg/kg, route oral; conditions: in vivo
In short: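 Acute gastric ulcerogenicity in Wistar rats given 60 mg/kg bw orally. Animals sacrificed under deep ether anesthesia 6 h after treatment. Stomachs removed and opened along the greater curvature, then examined for lesions or bleeding.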

[4] = biological target: Prostaglandin G/H synthase 2 (Ovis aries) (UniProt P79208); test: Inhibition of recombinant COX2 at 0.05 uM
Chain of Prostaglandin G/H synthase 2 (Ovis aries) (P79208 whole entry, looked up): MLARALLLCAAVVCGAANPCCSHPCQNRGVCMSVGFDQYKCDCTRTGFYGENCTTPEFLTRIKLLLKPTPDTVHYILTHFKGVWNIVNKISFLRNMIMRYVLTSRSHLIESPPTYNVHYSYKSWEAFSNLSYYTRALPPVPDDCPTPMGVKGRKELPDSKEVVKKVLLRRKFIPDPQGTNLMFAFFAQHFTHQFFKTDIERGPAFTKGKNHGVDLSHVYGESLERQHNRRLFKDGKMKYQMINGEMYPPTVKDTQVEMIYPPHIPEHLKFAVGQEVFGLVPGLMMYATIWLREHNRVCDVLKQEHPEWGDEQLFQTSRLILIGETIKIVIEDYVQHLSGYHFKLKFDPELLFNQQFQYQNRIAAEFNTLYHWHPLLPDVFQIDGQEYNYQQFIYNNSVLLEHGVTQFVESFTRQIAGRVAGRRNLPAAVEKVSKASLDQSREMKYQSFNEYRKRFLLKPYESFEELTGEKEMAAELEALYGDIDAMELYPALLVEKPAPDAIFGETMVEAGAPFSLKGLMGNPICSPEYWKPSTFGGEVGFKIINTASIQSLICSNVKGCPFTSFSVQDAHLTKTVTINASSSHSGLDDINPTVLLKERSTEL

[5] = biological target: Prostaglandin G/H synthase 1 (Ovis aries) (UniProt P05979); test: Inhibition of recombinant COX1 at 0.05 uM
Chain of Prostaglandin G/H synthase 1 (Ovis aries) (P05979 whole entry, looked up): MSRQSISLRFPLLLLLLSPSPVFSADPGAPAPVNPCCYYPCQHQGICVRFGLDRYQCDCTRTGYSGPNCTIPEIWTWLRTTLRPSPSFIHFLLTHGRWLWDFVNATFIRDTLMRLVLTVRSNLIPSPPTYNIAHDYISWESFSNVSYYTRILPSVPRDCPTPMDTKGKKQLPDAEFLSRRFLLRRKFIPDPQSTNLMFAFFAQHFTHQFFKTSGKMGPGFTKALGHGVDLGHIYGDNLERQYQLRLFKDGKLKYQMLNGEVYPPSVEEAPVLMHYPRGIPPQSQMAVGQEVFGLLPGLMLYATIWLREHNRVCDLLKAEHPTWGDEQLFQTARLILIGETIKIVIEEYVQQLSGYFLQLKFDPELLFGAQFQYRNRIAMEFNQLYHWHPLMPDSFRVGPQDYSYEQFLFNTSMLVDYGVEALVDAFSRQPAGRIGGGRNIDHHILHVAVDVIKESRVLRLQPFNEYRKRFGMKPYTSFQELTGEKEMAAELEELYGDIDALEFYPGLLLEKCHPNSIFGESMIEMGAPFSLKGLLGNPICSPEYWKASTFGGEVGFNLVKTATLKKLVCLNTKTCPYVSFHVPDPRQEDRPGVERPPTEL

COc1ccc(C2=NN(c3ccc(S(N)(=O)=O)cc3)C(c3ccc(Cl)cc3)C2)c(OC)c1 (stereo unspecified)
Activity (Rattus norvegicus [1]): 25% | Activity (Rattus norvegicus [2]): 6.6%

COc1ccc(C2=NN(c3ccc(S(N)(=O)=O)cc3)C(c3cccc([N+](=O)[O-])c3)C2)c(OC)c1 (stereo unspecified)
Activity (Rattus norvegicus [3]): Non-toxic | Activity (Rattus norvegicus [1]): 68.8% | Activity (Rattus norvegicus [2]): 57.6% | inhibition [4]: 42.9% | inhibition [5]: 58.8%

COc1ccc(C2=NN(c3ccc(S(N)(=O)=O)cc3)C(c3cc(OC)c(OC)c(OC)c3)C2)c(O)c1 (stereo unspecified)
Activity (Rattus norvegicus [1]): 0% | Activity (Rattus norvegicus [2]): 0%

COc1ccc(C2=NN(c3ccc(S(N)(=O)=O)cc3)C(c3cccc(O)c3)C2)c(OC)c1 (stereo unspecified)
Activity (Rattus norvegicus [1]): 26.6% | Activity (Rattus norvegicus [2]): 5.3%

COc1ccc(C2=NN(c3ccc(S(N)(=O)=O)cc3)C(c3cc(OC)c(OC)c(OC)c3)C2)c(OC)c1 (stereo unspecified)
Activity (Rattus norvegicus [3]): Non-toxic | Activity (Rattus norvegicus [1]): 83.3% | Activity (Rattus norvegicus [2]): 76.6% | inhibition [4]: 38.6% | inhibition [5]: 30%

COc1ccc(C2=NN(c3ccc(S(N)(=O)=O)cc3)C(c3ccccc3Cl)C2)c(OC)c1 (stereo unspecified)
Activity (Rattus norvegicus [1]): 26.3% | Activity (Rattus norvegicus [2]): 46.3%

COc1ccc(C2=NN(c3ccc(S(N)(=O)=O)cc3)C(c3cccc(O)c3)C2)c(O)c1 (stereo unspecified)
Activity (Rattus norvegicus [1]): 33.3% | Activity (Rattus norvegicus [2]): 8.3%

COc1ccc(C2CC(c3ccccc3O)=NN2c2ccc(S(N)(=O)=O)cc2)cc1OC (stereo unspecified)
Activity (Rattus norvegicus [1]): 52% | Activity (Rattus norvegicus [2]): 10.6%

Cc1ccc(-c2cc(C(F)(F)F)nn2-c2ccc(S(N)(=O)=O)cc2)cc1 [CELECOXIB]
Activity (Rattus norvegicus [2]): 40%

COc1ccc(C2=NN(c3ccc(S(N)(=O)=O)cc3)C(c3ccccc3)C2)c(O)c1 (stereo unspecified)
Activity (Rattus norvegicus [1]): 0% | Activity (Rattus norvegicus [2]): 0%

COc1ccc(C2=NN(c3ccc(S(N)(=O)=O)cc3)C(c3ccc(OC)c(OC)c3)C2)c(O)c1 (stereo unspecified)
Activity (Rattus norvegicus [1]): 9% | Activity (Rattus norvegicus [2]): 13%

COc1ccc(C2=NN(c3ccc(S(N)(=O)=O)cc3)C(c3ccc(N(C)C)cc3)C2)c(OC)c1 (stereo unspecified)
Activity (Rattus norvegicus [3]): Non-toxic | Activity (Rattus norvegicus [1]): 79.6% | Activity (Rattus norvegicus [2]): 79.6% | inhibition [4]: 50% | inhibition [5]: 60.9%

COc1ccc(C2=NN(c3ccc(S(N)(=O)=O)cc3)C(c3ccccc3)C2)c(OC)c1 (stereo unspecified)
Activity (Rattus norvegicus [3]): Non-toxic | Activity (Rattus norvegicus [1]): 70% | Activity (Rattus norvegicus [2]): 66.5% | inhibition [4]: 85.7% | inhibition [5]: 73.2%

COc1ccc(C2=NN(c3ccc(S(N)(=O)=O)cc3)C(c3ccccc3Cl)C2)c(O)c1 (stereo unspecified)
Activity (Rattus norvegicus [1]): 60% | Activity (Rattus norvegicus [2]): 35.3%

COc1ccc(C2=NN(c3ccc(S(N)(=O)=O)cc3)C(c3ccc(Cl)cc3)C2)c(O)c1 (stereo unspecified)
Activity (Rattus norvegicus [1]): 28.6% | Activity (Rattus norvegicus [2]): 46.3%

COc1ccc(C2CC(c3ccc(OC)cc3OC)=NN2c2ccc(S(N)(=O)=O)cc2)cc1 (stereo unspecified)
Activity (Rattus norvegicus [1]): 49.3% | Activity (Rattus norvegicus [2]): 10.6%

COc1ccc(C2CC(c3c(O)ccc4c(C)cc(=O)oc34)=NN2c2ccc(S(N)(=O)=O)cc2)cc1 (stereo unspecified)
Activity (Rattus norvegicus [1]): 20% | Activity (Rattus norvegicus [2]): 10.6%

COc1ccc(C2CC(c3ccc(OC)cc3O)=NN2c2ccc(S(N)(=O)=O)cc2)cc1 (stereo unspecified)
Activity (Rattus norvegicus [1]): 27% | Activity (Rattus norvegicus [2]): 37.3%

Cc1cc(=O)oc2c(C3=NN(c4ccc(S(N)(=O)=O)cc4)C(c4cccc(O)c4)C3)c(O)ccc12 (stereo unspecified)
Activity (Rattus norvegicus [1]): 20% | Activity (Rattus norvegicus [2]): 30.6%

COc1ccc(C2CC(c3ccccc3O)=NN2c2ccc(S(N)(=O)=O)cc2)cc1 (stereo unspecified)
Activity (Rattus norvegicus [1]): 50% | Activity (Rattus norvegicus [2]): 41.3%

Reference: ChEMBL document CHEMBL1139245, “Synthesis and antiinflammatory activity of some new 1,3,5-trisubstituted pyrazolines bearing benzene sulfonamide” (Bioorg Med Chem Lett, 2009)
